MrgX1 antagonist – human MrgX1 receptor antagonism, primary screen; Q96LB2; MRGX1-HEK293 calcium flux, Fluo-4, BAM8-22 antagonism; stronger effect = lower value; B-score at 10 µM; actives 1.3% (n = 310,000);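 active means calcium-response B-score plate-corrected more than 3 library SD below zero, starting fluorescence within 5 deviations, no agonist response on first addition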;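 further: peak minus trough fluorescence over baseline after final BAM8-22 challenge near maximal dose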
Target sequence (Q96LB2 whole entry, looked up): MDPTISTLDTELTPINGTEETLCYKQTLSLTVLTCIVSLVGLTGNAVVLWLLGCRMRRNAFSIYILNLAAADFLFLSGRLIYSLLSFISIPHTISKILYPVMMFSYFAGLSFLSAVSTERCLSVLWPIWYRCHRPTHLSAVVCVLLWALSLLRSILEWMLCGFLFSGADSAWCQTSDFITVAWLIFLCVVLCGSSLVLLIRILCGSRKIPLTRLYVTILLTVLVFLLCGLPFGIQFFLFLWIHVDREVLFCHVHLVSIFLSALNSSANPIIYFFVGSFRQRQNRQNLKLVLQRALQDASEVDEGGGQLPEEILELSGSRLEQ
RGS4 inh – inhibitors of human RGS4; P49798; actives 0.45% (n = 310,000); B-score at 10 µM; HEK293 M3R/RGS4 inducible, Fluo-4 calcium flux; stronger effect = higher value; triggered by carbachol at its EC20;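 active means B-score, a plate-corrected calcium signal, over three deviations above library mean, with baseline fluorescence within five deviations of library mean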;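 further: RGS4 expression induced by doxycycline in cells with stable M3 receptor; B-score is computed from the integrated fluorescence ratio over baseline after carbachol; higher B-score means a larger calcium signal and so more RGS4 inhibition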
Target sequence (P49798 whole entry, looked up): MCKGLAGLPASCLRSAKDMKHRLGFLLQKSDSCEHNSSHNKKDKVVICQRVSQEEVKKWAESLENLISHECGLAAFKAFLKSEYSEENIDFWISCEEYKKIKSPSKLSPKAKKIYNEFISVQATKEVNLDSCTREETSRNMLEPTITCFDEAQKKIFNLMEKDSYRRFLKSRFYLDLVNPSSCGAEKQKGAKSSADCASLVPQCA
MrgX1 ag – agonists of human MrgX1 receptor; MrgX1-HEK293 cells, Fluo-4 calcium fluorescence, agonist mode; stronger effect = higher value; B-score at 10 µM; actives 0.44% (n = 310,000);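 active means calcium response B-score plate-corrected fluorescence ratio at least 3 library SD, with starting fluorescence B-score inside 5 SD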
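Material: MrgX1-expressing HEK293 cells / Dosing: compound as first of three additions / Incubation: overnight seeding, then 1 h dark dye loading / Signal: Fluo-4 NW calcium fluorescence / Evaluation: B-scored fluorescence response ratio / Benchmarks: positive and negative control wells on each plate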
MrgX1 allo act – allosterically activates human MrgX1 receptor signaling. Q96LB2. MrgX1-HEK293, Fluo-4 calcium flux, FDSS; stronger effect = higher value. B-score at 10 µM. actives 0.63% (n = 310,000);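 active means plate-corrected calcium response at least 3 library SD above typical, normal starting fluorescence, not activating the receptor alone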;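 further: compound read alongside a low EC10 to EC30 dose of BAM8-22 agonist; peak minus trough fluorescence over baseline measured at the second addition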
RGS4 act – potentiators or activators of RGS4. HEK293 M3R/inducible RGS4, carbachol calcium flux Fluo4; stronger effect = lower value. B-score at 10 µM. actives 0.92% (n = 310,000). AID 463111;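 active means B-score of the integrated calcium signal more than 4 SD below the library mean, with starting fluorescence not abnormally high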;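 further: negative B-score means reduced calcium response which marks RGS4 activation or potentiation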
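Reagent: ECmax carbachol challenge; Test system: M3R-expressing HEK293 line, RGS4 induced by doxycycline; Schedule: overnight RGS4 induction, 30 min dye load 37 °C, 20 min compound RT; Detection: calcium dye Fluo4 fluorescence; Read-out: Agonist-evoked peak-minus-minimum fluorescence over baseline, integrated ratio, B score.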
MrgX1 ant reconf – human MrgX1 receptor antagonism, re-confirmation screen. MrgX1-HEK293, BAM8-22 calcium flux, Fluo-4; stronger effect = lower value. actives 19% (n = 2,300). AID 602420. shares compounds with MrgX1 antagonist. remaining BAM8-22 calcium response % of control (stronger effect = lower value), % at 10 µM;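 active means remaining agonist calcium response no higher than 100% minus 3 SD of agonist-only control wells, with starting fluorescence near control levels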;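 further: agonist BAM8-22 given at a near maximal EC90 to ECmax level; peak minus minimum fluorescence divided by baseline after agonist addition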
HEK293 Ca flux – MrgX1 antagonist counter-screen hit in parental HEK293 cells | shares compounds with MrgX1 antagonist | Fluo-4 calcium fluorescence, FDSS | fluorescence ratio F(max-min)/F0 at 10 µM | actives 2% (n = 4,000) | AID 624111;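 active means duplicate-averaged calcium fluorescence ratio at least three times the standard deviation of buffer wells, a nonspecific response in parental cells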
HEK293 Ca counter – counter-screen for MrgX1 allosteric activators: effect in parental HEK293 cells. fluorescence ratio F(max-min)/F0 at 10 µM. shares compounds with MrgX1 antagonist. actives 0.4% (n = 4,000). parental HEK293 calcium flux, Fluo-4 fluorescence ratio; stronger effect = higher value;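 active means calcium fluorescence ratio, averaged over duplicates, at least 3 SD of the buffer-well ratio, meaning a nonspecific response in receptor-free cells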;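 further: untransfected parental HEK293 lacking MrgX1 used as counterscreen for MrgX1 allosteric activators; fluorescence change taken during the second addition on a kinetic imager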
HEK293 Ca cntr2 – counter-screen for MrgX1 activators: effect in parental HEK293 cells; AID 624115; fluorescence ratio F(max-min)/F0 at 10 µM; shares compounds with MrgX1 antagonist; Fluo-4 calcium fluorescence (FDSS); stronger effect = higher value; actives 8.7% (n = 4,000);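 active means calcium fluorescence ratio at least three times the spread of buffer wells, meaning a non-specific response in parental cells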
Numbers stand for hits; 0 = inactive; - = no result given. Most compounds without a hit are left out; they make up all but 3.5% or so of the library.

SMILES	MrgX1 antagonist	RGS4 inh	MrgX1 ag	MrgX1 allo act	RGS4 act	MrgX1 ant reconf	HEK293 Ca flux	HEK293 Ca counter	HEK293 Ca cntr2
COc1ccc(OC)c(C(=O)NC(CC(N)=O)c2ccc(NC(C)C)c([N+](=O)[O-])c2)c1 (stereo not drawn)	0	0	0	0	0	-	-	-	-
CC(C)OCCCNc1ncnc2c1[nH]c1ccccc12	-8.38	0	0	0	0	51.7%	0	0	0
Oc1c(Br)cc(Br)cc1CNc1cnc2ccccc2c1	0	0	0	0	0	-	-	-	-
COc1cccc(C(=O)Nc2cccc(C(=O)NCC(C)C)c2)c1	-6.5	0	0	0	0	0	0	0	0
Cc1noc(C)c1CSc1ncnc2ccccc12	-7.7	0	0	0	0	0	0	0	0
CCNC(=S)N(CCc1c(C)[nH]c2ccccc12)Cc1cc(OC)c(OC)c(OC)c1	0	0	0	0	0	-	-	-	-
Cc1ccccc1Cn1ccc(NC(=O)c2nc3ncccn3n2)n1	-5.7	-	0	0	-	0	0	0	0
CC1=C(C#N)CCC(=O)N1Cc1ccc(C)cc1	-7.7	0	0	0	0	0	0	0	0
COCC(C)n1c(C)cc(C(=O)CSc2nc3ccccc3c(=O)[nH]2)c1C (stereo not drawn)	-7.7	0	0	0	0	0	0	0	0
NC(=O)c1ccsc1NC(=O)COC(=O)Cc1cccc2ccccc12	-6.8	0	0	0	0	42%	0	0	0
Cc1nonc1OCCCNc1ccc([N+](=O)[O-])cc1Cl	0	0	0	0	0	-	-	-	-
COC(OC)c1ccc(C#N)c(=O)[nH]1	-6.2	0	0	0	0	83%	0	0	0
CCOc1ccc(NC(=O)Nc2nc(SCC)ns2)cc1	-6.3	0	0	0	0	78%	0	0	0
COc1ccc(NC(=O)CNS(=O)(=O)c2cccc3nonc23)c(OC)c1	-5.7	0	0	0	0	0	0	0	0
CCOC(=O)c1ccc2c(c1)N(CC(=O)N1CCCC1)C(=O)C(C)(C)O2	0	0	0	0	0	-	-	-	-
CCCCOc1ccc(C(=O)CCN2CCOCC2)cc1	0	0	0	0	0	-	-	-	-
CC(=O)c1sc2nc(-c3cccs3)cc(C(F)(F)F)c2c1N	-10	0	0	0	0	0	0	0	0
Cc1cc(C)cc(N2C(=O)C3CC=CCC3C2=O)c1 (stereo not drawn)	-5.2	0	0	0	0	0	0	0	0
Cc1ccc2cc(/C=N/NC(=O)c3ccc(F)cc3)c(Cl)nc2c1	0	0	0	0	0	-	-	-	-
Cc1cccc(-n2ncc3c(NCc4ccc5c(c4)OCO5)ncnc32)c1	0	0	0	0	0	-	-	-	-
N#CC1=C(SCC(=O)NC2CC2)NC(=O)C(C#N)C12CCCCC2 (stereo not drawn)	0	0	0	0	0	-	-	-	-
CCC(C)(C)NC(=O)CCCSc1nc2ccccc2s1	0	0	0	0	0	-	-	-	-
COCCNC(=O)C1CC2Cn3c(nc4cc(Cl)c(Cl)cc43)C2N1C (stereo not drawn)	-5.5	0	0	0	0	0	0	0	0
CC(=O)NC(Cc1ccc(F)cc1)C(=O)NC1CCN(C(=O)Nc2cccc(C)c2)CC1 (stereo not drawn)	0	0	0	0	0	-	-	-	-
CC(C)(CO)NCC(O)COc1ccc2c(c1)CCC2 (stereo not drawn)	0	0	0	0	0	-	-	-	-
COc1ncnc2sc(-c3ccccc3)cc12	0	0	0	0	0	-	-	-	-

Screening results as filed in PubChem.
